What is called IC50 is the concentration that gives 50% inhibition.

Chain of Signal transducer and activator of transcription 3 (P40763 whole entry, the tested form may be a part): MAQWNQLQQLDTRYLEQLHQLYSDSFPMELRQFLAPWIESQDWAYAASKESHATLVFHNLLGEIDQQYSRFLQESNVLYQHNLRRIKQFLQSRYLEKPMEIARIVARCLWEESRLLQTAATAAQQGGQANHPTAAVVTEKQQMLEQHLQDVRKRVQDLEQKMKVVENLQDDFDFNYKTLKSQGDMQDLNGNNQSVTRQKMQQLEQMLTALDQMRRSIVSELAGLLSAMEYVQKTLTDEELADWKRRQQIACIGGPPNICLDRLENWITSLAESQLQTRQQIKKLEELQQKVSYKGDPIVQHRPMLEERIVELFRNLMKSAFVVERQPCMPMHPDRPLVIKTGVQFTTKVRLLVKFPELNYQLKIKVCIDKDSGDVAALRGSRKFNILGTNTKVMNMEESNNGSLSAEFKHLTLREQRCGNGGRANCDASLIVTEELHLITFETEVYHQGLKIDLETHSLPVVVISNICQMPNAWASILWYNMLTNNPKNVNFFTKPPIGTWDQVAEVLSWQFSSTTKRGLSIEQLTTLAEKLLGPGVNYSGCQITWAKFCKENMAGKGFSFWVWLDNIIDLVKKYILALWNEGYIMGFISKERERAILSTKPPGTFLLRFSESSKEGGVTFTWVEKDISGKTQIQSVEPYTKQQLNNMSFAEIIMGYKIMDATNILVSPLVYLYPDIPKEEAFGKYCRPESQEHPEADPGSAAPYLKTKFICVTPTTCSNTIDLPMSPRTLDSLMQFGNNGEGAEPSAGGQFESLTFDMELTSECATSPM

The target of this assay is Signal transducer and activator of transcription 3 (Homo sapiens, UniProt P40763). The assay can be described thus: Competitive binding affinity to Stat3 SH2 domain (unknown origin) using 5-FAM-GpYLPQTV-NH2 as probe assessed as phosphopetide complex formation after 30 mins by fluorescence polarization assay. The procedure, abridged:
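Fluorescence polarization. Recombinant STAT protein was incubated with the 5-FAM-GpYLPQTV-NH2 peptide probe and inhibitor for 30 min. Polarized fluorescence was plotted against inhibitor concentration, and IC50 was obtained by fitting a dose-response curve.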
A general note: In fluorescence polarisation assays a small probe gives low polarisation when free and higher when bound to something large.
For `Cc1ccc(S(=O)(=O)N(CC(=O)N(Cc2ccc(C3CCCCC3)cc2)c2ccc(C(=O)O)c(O)c2)Cc2ccncc2)cc1`, the IC50 amounted to 46.6 µM.

Turning to `COC(=O)c1cccc(CN(CC(=O)N(Cc2ccc(C3CCCCC3)cc2)c2ccc(C(=O)O)c(O)c2)S(=O)(=O)c2c(F)c(F)c(F)c(F)c2F)c1`, the IC50 came to 30.8 µM.

Regarding `Cc1ccc(CN(CC(=O)N(Cc2ccc(C3CCCCC3)cc2)c2ccc(C(=O)O)c(O)c2)S(=O)(=O)c2ccc(C)cc2)cc1`, the half-inhibitory concentration (IC50) is more than 50 µM.

For the compound `Cc1ccc(S(=O)(=O)N(CC(=O)N(Cc2ccc(C3CCCCC3)cc2)c2ccc(C(=O)O)c(O)c2)Cc2ccc(SC(F)(F)F)cc2)cc1`, the IC50 came to 9.6 µM.

In the case of `O=C(O)c1ccc(N(Cc2ccc(C3CCCCC3)cc2)C(=O)CN(Cc2ccccc2F)S(=O)(=O)c2c(F)c(F)c(F)c(F)c2F)cc1O`, the half-inhibitory concentration (IC50) worked out at 28 µM.

As to `Cc1ccc(S(=O)(=O)N(CC(=O)N(Cc2ccc(C3CCCCC3)cc2)c2ccc(C(=O)O)c(O)c2)Cc2cccc(C#N)c2)cc1`, the IC50 turned out to be 12.4 µM.

Take `N#Cc1ccccc1CN(CC(=O)N(Cc1ccc(C2CCCCC2)cc1)c1ccc(C(=O)O)c(O)c1)S(=O)(=O)c1c(F)c(F)c(F)c(F)c1F`: the IC50 is 11.4 µM.

As for `Cc1ccc(S(=O)(=O)N(CC(=O)N(Cc2ccc(C3CCCCC3)cc2)c2ccc(C(=O)O)c(O)c2)Cc2cccc(F)c2)cc1`, the IC50 came out at 9 µM.

For the compound `O=C(O)c1ccc(N(Cc2ccc(C3CCCCC3)cc2)C(=O)CNS(=O)(=O)c2c(F)c(F)c(F)c(F)c2F)cc1O`, the IC50 was 32.4 µM.

In the case of `N#Cc1cccc(CN(CC(=O)N(Cc2ccc(C3CCCCC3)cc2)c2ccc(C(=O)O)c(O)c2)S(=O)(=O)c2c(F)c(F)c(F)c(F)c2F)c1`, the IC50 came to 19.8 µM.

With `O=C(O)c1ccc(N(Cc2ccc(C3CCCCC3)cc2)C(=O)CN(Cc2ccccc2OC(F)(F)F)S(=O)(=O)c2c(F)c(F)c(F)c(F)c2F)cc1O`, the half-maximal inhibitory concentration (IC50) was 10.2 µM.

For `Cc1cccc(CN(CC(=O)N(Cc2ccc(C3CCCCC3)cc2)c2ccc(C(=O)O)c(O)c2)S(=O)(=O)c2c(F)c(F)c(F)c(F)c2F)c1`, the half-inhibitory concentration (IC50) was 14.6 µM.

Regarding `N#Cc1ccc(CN(CC(=O)N(Cc2ccc(C3CCCCC3)cc2)c2ccc(C(=O)O)c(O)c2)S(=O)(=O)c2c(F)c(F)c(F)c(F)c2F)cc1`, the IC50 came out at 9.4 µM.

In the case of `Cc1ccc(S(=O)(=O)N(CC(=O)N(Cc2ccc(C3CCCCC3)cc2)c2ccc(C(=O)O)c(O)c2)Cc2cccc(C)c2)cc1`, the half-inhibitory concentration (IC50) amounted to 5.2 µM.

Consider `O=C(O)c1ccc(N(Cc2ccc(C3CCCCC3)cc2)C(=O)CN(Cc2cccc(F)c2)S(=O)(=O)c2c(F)c(F)c(F)c(F)c2F)cc1O`, for which the concentration for half-maximal inhibition (IC50) amounted to 17.8 µM.

As to `Cc1ccc(S(=O)(=O)N(CC(=O)N(Cc2ccc(C3CCCCC3)cc2)c2ccc(C(=O)O)c(O)c2)Cc2ccc(C#N)cc2)cc1`, the IC50 came out at 8.6 µM.

Turning to `O=C(O)c1ccc(N(Cc2ccc(C3CCCCC3)cc2)C(=O)CN(Cc2ccccc2)S(=O)(=O)c2c(F)c(F)c(F)c(F)c2F)cc1O`, the IC50 is 14.4 µM.

As for `O=C(O)c1ccc(N(Cc2ccc(C3CCCCC3)cc2)C(=O)CN(Cc2ccccc2Cl)S(=O)(=O)c2c(F)c(F)c(F)c(F)c2F)cc1O`, the IC50 is 11 µM.

`Cc1ccc(S(=O)(=O)N(CC(=O)N(Cc2ccc(C3CCCCC3)cc2)c2ccc(C(=O)O)c(O)c2)Cc2cccc(Cl)c2)cc1`: the half-inhibitory concentration (IC50) turned out to be 6 µM.

In the case of `Cc1ccc(S(=O)(=O)N(CC(=O)N(Cc2ccc(C3CCCCC3)cc2)c2ccc(C(=O)O)c(O)c2)Cc2ccccc2[N+](=O)[O-])cc1`, the IC50 stood at 10 µM.

For the compound `CCOC(=O)c1ccc(CN(CC(=O)N(Cc2ccc(C3CCCCC3)cc2)c2ccc(C(=O)O)c(O)c2)S(=O)(=O)c2ccc(C)cc2)cc1`, the IC50 is 7.6 µM.

`Cc1ccc(S(=O)(=O)N(CC(=O)N(Cc2ccc(C3CCCCC3)cc2)c2ccc(C(=O)O)c(O)c2)Cc2ccc3ccccc3c2)cc1`: the concentration for half-maximal inhibition (IC50) worked out at 5 µM.

Regarding `O=C(O)c1ccc(N(Cc2ccc(C3CCCCC3)cc2)C(=O)CN(Cc2c(F)cc(F)c(F)c2F)S(=O)(=O)c2c(F)c(F)c(F)c(F)c2F)cc1O`, the IC50 was 17.6 µM.

On to `Cc1ccc(S(=O)(=O)N(CC(=O)N(Cc2ccc(C3CCCCC3)cc2)c2ccc(C(=O)O)c(O)c2)Cc2ccc(F)cc2C(F)(F)F)cc1`, for which the half-maximal inhibitory concentration (IC50) came out at 11 µM.

In the case of `Cc1ccc(S(=O)(=O)N(CC(=O)N(Cc2ccc(C3CCCCC3)cc2)c2ccc(C(=O)O)c(O)c2)Cc2c(F)c(F)cc(F)c2F)cc1`, the IC50 is 22.8 µM.

For the compound `Cc1ccc(S(=O)(=O)N(CC(=O)N(Cc2ccc(C3CCCCC3)cc2)c2ccc(C(=O)O)c(O)c2)Cc2ccc([N+](=O)[O-])cc2)cc1`, the IC50 was 11 µM.

For `O=C(O)c1ccc(N(Cc2ccc(C3CCCCC3)cc2)C(=O)CN(Cc2cccc(Cl)c2)S(=O)(=O)c2c(F)c(F)c(F)c(F)c2F)cc1O`, the concentration for half-maximal inhibition (IC50) came to 18.2 µM.

`Cc1ccc(S(=O)(=O)N(CC(=O)N(Cc2ccc(C3CCCCC3)cc2)c2ccc(C(=O)O)c(O)c2)Cc2ccccn2)cc1`: the half-inhibitory concentration (IC50) is 45.2 µM.

As for `Cc1ccc(S(=O)(=O)N(CC(=O)N(Cc2ccc(C3CCCCC3)cc2)c2ccc(C(=O)O)c(O)c2)Cc2ccccc2N)cc1`, the concentration for half-maximal inhibition (IC50) was 24 µM.

Consider `Cc1ccc(S(=O)(=O)N(CC(=O)N(Cc2ccc(C3CCCCC3)cc2)c2ccc(C(=O)O)c(O)c2)Cc2ccccc2F)cc1`, for which the 50% inhibitory concentration (IC50) is 10.6 µM.

Regarding `O=C(O)c1ccc(N(Cc2ccc(C3CCCCC3)cc2)C(=O)CN(Cc2ccc3ccccc3c2)S(=O)(=O)c2c(F)c(F)c(F)c(F)c2F)cc1O`, the half-maximal inhibitory concentration (IC50) amounted to 21.8 µM.

Turning to `Cc1ccc(S(=O)(=O)N(CC(=O)N(Cc2ccc(C3CCCCC3)cc2)c2ccc(C(=O)O)c(O)c2)Cc2ccccc2OC(F)(F)F)cc1`, the IC50 is 7.2 µM.

For `Cc1ccc(S(=O)(=O)N(CC(=O)N(Cc2ccc(C3CCCCC3)cc2)c2ccc(C(=O)O)c(O)c2)CC(C)C)cc1`, the IC50 was 17 µM.

For the compound `C=CCN(CC(=O)N(Cc1ccc(C2CCCCC2)cc1)c1ccc(C(=O)O)c(O)c1)S(=O)(=O)c1ccc(C)cc1`, the IC50 was more than 50 µM.

As for `Cc1ccc(S(=O)(=O)N(CC(=O)N(Cc2ccc(C3CCCCC3)cc2)c2ccc(C(=O)O)c(O)c2)Cc2ccc(OC(F)(F)F)cc2)cc1`, the half-maximal inhibitory concentration (IC50) is 11.8 µM.

Regarding `O=C(O)c1ccc(N(Cc2ccc(C3CCCCC3)cc2)C(=O)CN(Cc2ccc(OC(F)(F)F)cc2)S(=O)(=O)c2c(F)c(F)c(F)c(F)c2F)cc1O`, the half-inhibitory concentration (IC50) came to 21.6 µM.

With `Cc1ccc(S(=O)(=O)N(CC(=O)N(Cc2ccc(C3CCCCC3)cc2)c2ccc(C(=O)O)c(O)c2)Cc2cccc(OC(F)(F)F)c2)cc1`, the half-maximal inhibitory concentration (IC50) amounted to 8 µM.

For `Cc1ccc(S(=O)(=O)N(CC(=O)N(Cc2ccc(C3CCCCC3)cc2)c2ccc(C(=O)O)c(O)c2)Cc2ccc(N)cc2)cc1`, the IC50 came out at 20.8 µM.

`COC(=O)c1cccc(CN(CC(=O)N(Cc2ccc(C3CCCCC3)cc2)c2ccc(C(=O)O)c(O)c2)S(=O)(=O)c2ccc(C)cc2)c1`: the IC50 was 18.4 µM.

Regarding `O=C(O)c1ccc(N(Cc2ccc(C3CCCCC3)cc2)C(=O)CN(Cc2ccc(Cl)cc2)S(=O)(=O)c2c(F)c(F)c(F)c(F)c2F)cc1O`, the IC50 was 13.8 µM.

`COC(=O)c1ccccc1CN(CC(=O)N(Cc1ccc(C2CCCCC2)cc1)c1ccc(C(=O)O)c(O)c1)S(=O)(=O)c1c(F)c(F)c(F)c(F)c1F`: the IC50 was determined as 17.4 µM.

For `CCCN(CC(=O)N(Cc1ccc(C2CCCCC2)cc1)c1ccc(C(=O)O)c(O)c1)S(=O)(=O)c1ccc(C)cc1`, the half-inhibitory concentration (IC50) was 17.8 µM.

For `Cc1ccc(S(=O)(=O)N(CC(=O)N(Cc2ccc(C3CCCCC3)cc2)c2ccc(C(=O)O)c(O)c2)Cc2ccccc2C#N)cc1`, the half-inhibitory concentration (IC50) was found to be 22.6 µM.

`CCCN(CC(=O)N(Cc1ccc(C2CCCCC2)cc1)c1ccc(C(=O)O)c(O)c1)S(=O)(=O)c1c(F)c(F)c(F)c(F)c1F`: the concentration for half-maximal inhibition (IC50) was determined as 20.6 µM.

As for `Cc1ccc(S(=O)(=O)N(CC(=O)N(Cc2ccc(C3CCCCC3)cc2)c2ccc(C(=O)O)c(O)c2)Cc2cccc(N)c2)cc1`, the IC50 turned out to be 12.4 µM.

With `Cc1ccc(S(=O)(=O)N(CC(=O)N(Cc2ccc(C3CCCCC3)cc2)c2ccc(C(=O)O)c(O)c2)Cc2cccnc2)cc1`, the IC50 is more than 50 µM.

With `Cc1ccc(S(=O)(=O)N(CC(=O)N(Cc2ccc(C3CCCCC3)cc2)c2ccc(C(=O)O)c(O)c2)Cc2ccccc2)cc1`, the IC50 was 14.4 µM.

`Cc1ccc(S(=O)(=O)N(CC(=O)N(Cc2ccc(C3CCCCC3)cc2)c2ccc(C(=O)O)c(O)c2)Cc2cc(F)c(F)c(F)c2F)cc1`: the IC50 was 22.2 µM.

Regarding `Cc1ccc(CN(CC(=O)N(Cc2ccc(C3CCCCC3)cc2)c2ccc(C(=O)O)c(O)c2)S(=O)(=O)c2c(F)c(F)c(F)c(F)c2F)cc1`, the half-inhibitory concentration (IC50) was 14.4 µM.

On to `Cc1ccc(S(=O)(=O)N(CC(=O)N(Cc2ccc(C3CCCCC3)cc2)c2ccc(C(=O)O)c(O)c2)Cc2cccc([N+](=O)[O-])c2)cc1`, for which the IC50 worked out at 5 µM.

Consider `O=C(O)c1ccc(N(Cc2ccc(C3CCCCC3)cc2)C(=O)CN(Cc2cc(F)c(F)c(F)c2F)S(=O)(=O)c2c(F)c(F)c(F)c(F)c2F)cc1O`, for which the half-maximal inhibitory concentration (IC50) was 12.4 µM.

As for `Cc1ccc(S(=O)(=O)N(CC(=O)N(Cc2ccc(C3CCCCC3)cc2)c2ccc(C(=O)O)c(O)c2)Cc2ccccc2Cl)cc1`, the half-maximal inhibitory concentration (IC50) came to 15.8 µM.

As to `Cc1ccc(S(=O)(=O)N(CC(=O)N(Cc2ccc(C3CCCCC3)cc2)c2ccc(C(=O)O)c(O)c2)Cc2ccc(Cl)cc2)cc1`, the IC50 is 6.2 µM.

As to `O=C(O)c1ccc(N(Cc2ccc(C3CCCCC3)cc2)C(=O)CN(Cc2ccc(F)cc2)S(=O)(=O)c2c(F)c(F)c(F)c(F)c2F)cc1O`, the IC50 worked out at 17.6 µM.

For the compound `Cc1ccc(S(=O)(=O)N(CC(=O)N(Cc2ccc(C3CCCCC3)cc2)c2ccc(C(=O)O)c(O)c2)Cc2ccc(F)cc2)cc1`, the IC50 came to 7.6 µM.

Turning to `COC(=O)c1ccc(CN(CC(=O)N(Cc2ccc(C3CCCCC3)cc2)c2ccc(C(=O)O)c(O)c2)S(=O)(=O)c2ccc(C)cc2)cc1`, the IC50 turned out to be 11.6 µM.

On to `Cc1ccc(S(=O)(=O)N(CC(N)=O)CC(=O)N(Cc2ccc(C3CCCCC3)cc2)c2ccc(C(=O)O)c(O)c2)cc1`, for which the IC50 is more than 50 µM.

As for `O=C(O)c1ccc(N(Cc2ccc(C3CCCCC3)cc2)C(=O)CN(Cc2cccc(OC(F)(F)F)c2)S(=O)(=O)c2c(F)c(F)c(F)c(F)c2F)cc1O`, the IC50 is 17.8 µM.

With `CC(C)(C)OC(=O)N(CC(=O)N(Cc1ccc(C2CCCCC2)cc1)c1ccc(C(=O)O)c(O)c1)S(=O)(=O)c1c(F)c(F)c(F)c(F)c1F`, the IC50 is 27.4 µM.

For the origin of these results see ChEMBL document CHEMBL2429859, “Inhibiting aberrant signal transducer and activator of transcription protein activation with tetrapodal, small molecule Src homology 2 domain binders: promising agents against multiple myeloma” (J Med Chem, 2013).
